The results in this text go back to ChEMBL document CHEMBL1129569, “Synthesis and anticonvulsant activities of N-Benzyl-2-acetamidopropionamide derivatives” (J Med Chem, 1996).

Broadly, the TD50 is the 50% point of the dose-response relation for the toxic effect studied. Lower therefore signals greater toxicity. As usually defined, the ED50 is the midpoint of the dose-response relation.

Values joined by “and” are separate entries in the source; they are usually repeats but may differ in a detail not shown here. Equal entries are not always repeated.

In data set [1] the test system is Mus musculus. In words: (§1) Neurotoxic toxicity was evaluated by rotarod test after intraperitoneal administration. It counts as organism-based. Particulars: in vivo, ip. The gist of the method:
(§2)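 Mice, ip, in 0.5% methylcellulose suspension. Impairment was defined as failure to stay balanced for 1 min on a 1 in. knurled rod turning at 6 rpm, in each of three successive trials.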
On the technique in general: In the rotarod test animals must keep their balance on a rotating rod.

Data set [2] concerns Mus musculus. Briefly: Effective dose against maximal electroshock seizure in mice after intraperitoneal administration. It counts as functional. The gist of the method:
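Mice, ip; compounds suspended in 0.5% (w/v) methylcellulose in water, 0.01 mL/g body weight. Butacaine-containing saline electrolyte was dropped on the eyes, then corneal electrodes delivered 60-cycle AC, 50 mA, 0.2 s. The endpoint was abolition of hindlimb tonic extension.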
In general terms: Protection in the maximal electroshock model is a classic sign of anticonvulsant action.

Data set [3] in a line: Protective index between TD50/MES ED50 when administered intraperitoneally to mice. It counts as ADME, organism-based. Particulars: mouse, in vivo, ip; read-out: PI.
Data set [4] in a line: Neurotoxic toxicity against Rat was evaluated by rotarod test afte oral administration. It counts as organism-based. The settings on record: in vivo.
The subject of another data set is Rattus norvegicus. In words: Effective dose against maximal electroshock seizure in rat after oral administration. It counts as functional. A digest of the protocol: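 Male Sprague Dawley rats dosed orally with a suspension in 0.5% (w/v) methylcellulose in water. After anaesthetic electrolyte eye drops, corneal 60-cycle AC was applied at 150 mA for 0.2 s. Protection meant abolition of hindlimb tonic extensor.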

Data set [5] is described as follows: Protective index between TD50/MES ED50 when administered orally to rat. It counts as ADME, organism-based. Particulars: in vivo, po, read-out: PI. The gist of the method: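 Rats, oral. PI = TD50 (ataxia, gait and placing-response assessment) / MES ED50 (150 mA, 0.2 s corneal shock), with both taken at the time of peak effect.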
Data set [6] in a line: Protective index between TD50/MES ED50 when administered intraperitoneally to mouse. It counts as ADME, organism-based. Particulars: in vivo, ip, read-out: PI.
Data set [7] is described as follows: as §1. It counts as organism-based. The settings on record: mouse, in vivo, ip. The gist of the method:
as §2

A short description of data set [8]: Neurotoxic toxicity was evaluated by rotarod test after intraperitoneal administration determined from horizontal screen test. It counts as organism-based. The settings on record: mouse, in vivo, ip.
Data set [9] in a line: Neurotoxic toxicity against Rat was evaluated by rotarod test afte oral administration <250. It counts as organism-based. Particulars: in vivo.
The nature of data set [10]: Neurotoxic toxicity in mice was evaluated by rotarod test after intraperitoneal administration. It counts as organism-based. The settings on record: mouse, in vivo, ip. A digest of the protocol: as §2
Setting [11] is: Mus musculus, ip, read-out: ED50.

Take `CC(=O)NC(CBr)C(=O)NCc1ccccc1` (centres undefined): in the data set on Mus musculus [1], the TD50 was > 100 mg/kg and < 300 mg/kg.
Consider `CNCC(NC(C)=O)C(=O)NCc1ccccc1` (centres undefined), for which, in the data set on Mus musculus [2], the ED50 is <300 mg/kg and >100 mg/kg. The TD50 with Mus musculus [1] was < 300 mg/kg and > 100 mg/kg.
For `CC(=O)NC(CCl)C(=O)NCc1ccccc1` (centres undefined), in the data set with Mus musculus [2] (setting [11]), the median effective dose (ED50) was 100 mg/kg. For the same compound, the TD50 in the data set with Mus musculus [1] was < 300 mg/kg and > 100 mg/kg.
On to `CC(=O)N[C@@H](C)C(=O)NCc1ccccc1`, for which the selectivity ratio in data set [3] amounted to 1.5.
Take `COC[C@@H](NC(C)=O)C(=O)NCc1ccccc1` [LACOSAMIDE]: the TD50 in data set [4] is > 500 mg/kg.
Consider `CC(=O)NC(NO)C(=O)NCc1ccccc1` (centres undefined), for which, in the data set with Mus musculus [2] (setting [11]), the ED50 turned out to be 100 mg/kg.
With `CC(=O)N[C@H](C)C(=O)NCc1ccccc1`, the median effective dose (ED50) in the data set on Rattus norvegicus amounted to 28 mg/kg; with Mus musculus [2] (setting [11]) it was 55 mg/kg. For the same compound, the figures for the selectivity ratio in data set [3] and in data set [5] were 3.9 and > 36, respectively.
`CC(=O)NC(C)C(=O)NCc1ccccc1` (centres undefined) displayed an ED50 in the data set with Rattus norvegicus of 48 mg/kg. Further, the selectivity ratio is 5.9 in [3] and > 21 in data set [5].
In the case of `CCCC(CCC)C(=O)O` [VALPROIC ACID], the results for the 50% effective dose (ED50) with Rattus norvegicus and in the data set with Mus musculus [2] (setting [11]) were 400 mg/kg and 290 mg/kg, respectively.
Turning to `O=C1NC(=O)C(c2ccccc2)(c2ccccc2)N1` [PHENYTOIN], the ED50 in the data set on Rattus norvegicus worked out at 23 mg/kg; in the data set on Mus musculus [2] (setting [11]) it was 6.5 mg/kg. The selectivity ratio in [5] is > 22; in data set [6] it was 6.6.
Regarding `CC(=O)NC(CN(C)C)C(=O)NCc1ccccc1` (centres undefined), the TD50 in [7] is > 300 mg/kg.
On to `CC(=O)NC(CO)C(=O)NCc1ccccc1` (centres undefined), for which the median effective dose (ED50) in the data set on Mus musculus [2] is >100 mg/kg and <300 mg/kg. Also, the TD50 in data set [8] is < 300 mg/kg.
Take `CC(=O)NC(CN1CCOCC1)C(=O)NCc1ccccc1` (centres undefined): in the data set with Mus musculus [2], the median effective dose (ED50) is <300 mg/kg and >100 mg/kg. For the same compound, the TD50 in data set [7] was > 300 mg/kg.
On to `COC[C@@H](NC(C)=O)C(=O)NCc1ccc(F)cc1`, for which the results for the TD50 in data set [4] and in data set [9] were < 250 mg/kg and > 125 mg/kg, respectively. Besides, the ED50 in the data set on Rattus norvegicus was 2.6 mg/kg; in the data set with Mus musculus [2] (setting [11]), 4.2 mg/kg. Further, in [3], the selectivity ratio was 6.7.
`CC(=O)NC(CI)C(=O)NCc1ccccc1` (centres undefined) returned a TD50 in [7] of 300 mg/kg.
For `CSCC(NC(C)=O)C(=O)NCc1ccccc1` (centres undefined), the TD50 in the data set with Mus musculus [1] is < 300 mg/kg and > 100 mg/kg.
For `CCOCC(NC(C)=O)C(=O)NCc1ccccc1` (centres undefined), the ED50 in the data set on Rattus norvegicus stood at 19 mg/kg. In data set [7], this compound came in with a TD50 of 78 mg/kg. Further, the selectivity ratio in data set [5] was > 26; in data set [6] it was 4.6.
Turning to `COC[C@H](NC(C)=O)C(=O)NCc1ccccc1`, the values for the TD50 in data set [4] and in data set [10] were > 30 mg/kg and > 300 mg/kg, respectively. Further, the 50% effective dose (ED50) in the data set on Rattus norvegicus was > 30 mg/kg; in the data set on Mus musculus [2], >100 mg/kg and <300 mg/kg.
Consider `CC(=O)NC(CN)C(=O)NCc1ccccc1` (centres undefined), for which the ED50 in the data set with Mus musculus [2] (setting [11]) was > 100 mg/kg. In addition, the TD50 in [7] is > 100 mg/kg.
Consider `CCNCC(NC(C)=O)C(=O)NCc1ccccc1` (centres undefined), for which the ED50 in the data set on Mus musculus [2] (setting [11]) was > 100 mg/kg. In addition, in data set [7], the TD50 turned out to be 100 mg/kg.
On to `COC[C@@H](NC(C)=O)C(=O)NCc1cccc(F)c1`, for which the TD50 was > 400 mg/kg in data set [4] and 46 mg/kg in data set [7]. Also, the 50% effective dose (ED50) in the data set with Rattus norvegicus and with Mus musculus [2] (setting [11]) was 6.9 mg/kg throughout. The selectivity ratio in [3] was 6.7; in data set [5], > 58.
For `CON(C)C(NC(C)=O)C(=O)NCc1ccccc1` (centres undefined), the ED50 with Mus musculus [2] (setting [11]) was found to be 6.7 mg/kg. For the same compound, in data set [8], the TD50 turned out to be 51 mg/kg. Moreover, in [3], the selectivity ratio was found to be 7.6.
For `CC(=O)N[C@H](CO)C(=O)NCc1ccccc1`, the ED50 with Mus musculus [2] (setting [11]) was found to be 53 mg/kg. For the same compound, the TD50 in data set [10] was > 500 mg/kg. Moreover, in data set [6], the selectivity ratio is > 9.4.
Regarding `CONC(NC(C)=O)C(=O)NCc1ccccc1` (centres undefined), in the data set with Mus musculus [2] (setting [11]), the ED50 was determined as 6.2 mg/kg. In addition, the selectivity ratio in data set [3] came out at 7.4.
